# In the library only some 1.9% were active in any assay of this set; here they are far more common.
# LMPTP inh: LMPTP phosphatase inhibitors, primary screen, biochemical, fluorescence intensity, uHTS; Low molecular weight phosphotyrosine protein phosphatase (Homo sapiens), P24666; recombinant LMPTP-A, OMFP fluorogenic substrate; inhibition, % at 20 µM; 360,000 tested, 0.22% active; AID 651560, 2012;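 active = compounds that cut the enzyme signal by at least half of the control window in the single-dose screen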
# Target sequence (P24666 whole entry, looked up): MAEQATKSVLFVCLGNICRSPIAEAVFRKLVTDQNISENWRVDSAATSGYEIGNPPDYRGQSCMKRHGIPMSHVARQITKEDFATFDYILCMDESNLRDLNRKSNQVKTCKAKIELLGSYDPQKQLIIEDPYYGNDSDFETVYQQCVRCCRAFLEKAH
#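 Test system: LMPTP-A phosphatase enzyme; input: 0.625 nM LMPTP-A final; reagent: OMFP substrate, 400 µM final; compound dosing: 20 µM single dose, 3% DMSO; incubation: 50 min dark incubation at room temperature; measured by: endpoint fluorescence intensity from OMFP dephosphorylation; measure: % inhibition relative to no-enzyme and uninhibited control wells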
# STEP block: STEP phosphatase inhibitors, primary screen, biochemical, fluorescence intensity, uHTS; Tyrosine-protein phosphatase non-receptor type 5 (Homo sapiens), P54829; recombinant STEP, OMFP fluorogenic substrate; inhibition, % at 20 µM; 360,000 tested, 0.25% active; AID 588621, 2011;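 active = inhibition at 20 µM, scaled per plate between control wells, above about 37%, limit read from the data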
#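 Material: STEP (striatal-enriched tyrosine phosphatase) enzyme, cell-free; Compound dosing: 20 µM single dose in 1% DMSO; Technique: fluorescence read at 480 nm ex / 540 nm em; Times: reaction 20 min, ambient temperature; Medium: 50 mM Bis-Tris pH 6.0 with 2.5 mM DTT and 0.005% Tween 20; Also added: OMFP at 25 µM.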
# SUMO HTRF inh: inhibitors of in vitro SUMOylation cascade, primary screen, biochemical, HTRF, uHTS; HTRF SUMOylation assay, SAE1/SAE2 + UBC9; 290,000 tested, 0.36% active; SUMO-conjugating enzyme UBC9 (Homo sapiens), P63279; inhibition, % at 35 µM; in the data active = inhibition above about 50%, passing the limit was not always enough
# Target sequence (P63279 whole entry, looked up): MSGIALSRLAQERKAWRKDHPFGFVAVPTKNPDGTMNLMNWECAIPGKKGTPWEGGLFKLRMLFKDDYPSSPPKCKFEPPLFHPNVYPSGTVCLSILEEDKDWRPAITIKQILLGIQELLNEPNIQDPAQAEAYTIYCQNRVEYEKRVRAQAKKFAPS
# Scp1 inh: Scp-1 phosphatase inhibitors, primary screen, biochemical, colorimetric, uHTS; 340,000 tested, 0.88% active; inhibition, % at 20 µM; Recombinant Scp1, phosphopeptide, malachite green phosphate absorbance; Carboxy-terminal domain RNA polymerase II polypeptide A small phosphatase 1 (Homo …;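 active = inhibition above about 50% at 20 µM, limit read from the data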
# Target sequence (Q9GZU7 76-261 limits assumed): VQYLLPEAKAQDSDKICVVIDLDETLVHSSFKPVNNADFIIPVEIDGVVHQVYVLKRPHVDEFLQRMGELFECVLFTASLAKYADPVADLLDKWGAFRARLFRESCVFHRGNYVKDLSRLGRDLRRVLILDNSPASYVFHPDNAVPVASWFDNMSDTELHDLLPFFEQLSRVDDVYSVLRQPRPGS
#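 Times: enzyme reaction 45 min at room temperature, colour 5 min, stabilisation 30 min. Material: SCP-1 catalytic fragment, aa 76-261. Medium: Acidic Tris acetate buffer with magnesium and detergent. Signal: colorimetric free-phosphate detection, absorbance 630 nm. Read-out basis: % inhibition of SCP-1 phosphate liberation. Reagent: Phosphorylated 17-residue peptide substrate.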
# DNMT1 inh: human DNMT1 methyltransferase inhibitors, primary screen, biochemical, molecular beacon, fluorescence, HinP1I cleavage, uHTS | DNA (cytosine-5)-methyltransferase 1 (Homo sapiens), P26358 | 360,000 tested, 0.83% active | inhibition (reported as % activation of signal), % at 10 µM; in the data active = inhibition above about 50%
# SUMO1 PPI mod: modulators of SUMO1 protein-protein interactions, primary screen, biochemical, uHTS; Small ubiquitin-related modifier 1 (Homo sapiens), P63165; SUMO1 binding to a labelled peptide, TR-FRET, 1 h; inhibition, % at 20 µM; 360,000 tested, 0.33% active; AID 602429, 2012; in the data active = inhibition above about 37%
# Target sequence (P63165 whole entry, looked up): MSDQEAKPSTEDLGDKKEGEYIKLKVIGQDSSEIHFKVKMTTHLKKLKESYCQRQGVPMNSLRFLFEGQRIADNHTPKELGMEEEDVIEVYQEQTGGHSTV
# STEP conf: STEP phosphatase inhibitor hit confirmation, biochemical, fluorescence intensity, single concentration. shares compounds with STEP block. recombinant STEP, OMFP fluorogenic substrate. inhibition, % at 20 µM. 520 tested, 32% active. AID 623866, 2012; call rule not given here
# Hits are given with their value; - = inactive; . = no result shown.
SMILES,LMPTP inh,STEP block,SUMO HTRF inh,Scp1 inh,DNMT1 inh,SUMO1 PPI mod,STEP conf
O=C(N/N=C/c1ccccn1)c1ccc(Br)cc1,-,72,-,-,-,-,-
COc1ccc(S(=O)(=O)NCCC(C)C)cc1OC,-,-,-,-,-,-,.
CCc1ccc(S(=O)(=O)N2CCN(C(=O)C3CCN(C(C)=O)CC3)CC2)cc1,-,-,-,-,-,-,.
CN1C(=O)/C(=N\OC(=O)c2cccc3ccccc23)c2ccccc21,-,-,-,-,-,-,.
C[C@@H]1CCCCO[C@@H](CN(C)Cc2ccc(C(F)(F)F)cc2)[C@@H](C)CN([C@H](C)CO)C(=O)c2cc(N(C)C)ccc2O1,-,-,.,.,-,-,.
O=C(O)c1ccc(NC(=O)c2ccccc2NC(=O)c2cccc(F)c2)cc1,-,68,-,-,-,-,-
Cc1ccc(-n2c(N)cc(=O)nc2SCC(=O)NC2CCCCC2)cc1C,-,-,-,-,-,-,.
O=C1C=C(Nc2cccnc2)c2ccccc2C1=O,-,-,.,-,-,-,.
CC(NC(=O)COC(=O)C1CCN(c2ccc(C(F)(F)F)cn2)CC1)c1ccc(F)cc1 (stereo not drawn),-,-,.,-,-,-,.
CN(CC(=O)Nc1ccc(Cl)c(Cl)c1)C(=O)c1cccc2cccnc12,-,-,.,-,-,-,.
Cn1c(=O)oc2cc(S(=O)(=O)NCCC(=O)NCCc3ccc(Cl)cc3)ccc21,-,-,-,-,-,-,.
CN1CCc2c(sc(/N=C/c3c[nH]c4ccccc34)c2C(N)=O)C1,67.3,50.7,-,-,-,91.7,-
COc1ccc(NC(=S)N2CCC(N(C)CC3CCCO3)CC2)cc1Cl (stereo not drawn),-,50,-,-,-,-,42
C[C@H](CO)N1C[C@H](C)[C@@H](CN(C)Cc2ccc(Oc3ccccc3)cc2)Oc2c(NC(=O)c3ccncc3)cccc2C1=O,-,-,.,-,-,-,.
CCc1ccc(CNC(=O)CCc2cn(C)c3ccccc23)cc1,-,-,-,-,-,-,.
CC1(C)CC(=O)C=C(NNC(=O)c2ccc(N)cc2)C1,-,120,-,-,-,-,-
CCOc1cc(NC(=O)C2CC2)c(OCC)cc1NC(=O)CCn1nnc2ccccc21,-,62.8,-,-,-,-,-
CC(=O)Nc1ccc(C(=O)CN2CCN(c3ccccc3)CC2)cc1,-,47.4,-,-,-,69.8,-
Cc1ccc(C(=O)N/N=C\c2ccc(-c3ccc([N+](=O)[O-])cc3)o2)cn1,-,59.5,-,-,-,-,-
CCOC(=O)c1c(NC(=O)OC)sc(C(=O)N(CC)CC)c1C,-,82,-,-,-,-,52
COc1cc(/C=C2\SC(=S)N(NS(=O)(=O)c3ccc(C)cc3)C2=O)ccc1O,-,-,-,-,-,-,.
NC1=NC[C@H](Cc2ccccc2)N1CCc1cccc(F)c1,-,70,-,-,-,74,-
COc1ccc(-c2csc(N3CCN(S(=O)(=O)c4ccc5c(c4)NC(=O)CO5)CC3)n2)cc1,-,-,-,-,-,-,.
C#CCOCCOCCOCCNc1nc(N2CCN(C(=O)CCCCCCCCCCNC(=O)[C@@H](CCSC)n3cc(CCO)nn3)CC2)nc(N2CCN(C(=O)CCCCCCCCCCNC(=O)[C@H]([C@@H](C)CC)n3cc(CCCCCN)nn3)CC2)n1,.,.,.,-,.,.,.
COc1ccccc1C(=O)OCc1cc(=O)n2ccsc2n1,-,-,.,-,-,-,.
SMILES,LMPTP inh,STEP block,SUMO HTRF inh,Scp1 inh,DNMT1 inh,SUMO1 PPI mod,STEP conf
CC(C)[C@H](NC(=O)N1CC(=O)Nc2ccccc21)C(=O)Nc1nccs1,-,92,-,-,-,-,-
CCCCC(CCC(=O)O)(C(=O)OCC)c1csc(Nc2ccc(OCC)cc2)n1 (stereo not drawn),-,-,-,-,-,-,.
O=C(N/N=C/c1cccnc1)c1ccc(NC(=O)c2ccc(Cl)cc2)cc1,-,53,-,-,-,-,-
N=C1/C(=C\c2ccc(SCc3ccccc3)o2)C(=O)N=C2SC(CC(=O)N3CCOCC3)=NN12,-,-,-,-,-,-,.
O=C(Cn1cc2c(n1)CCCC2)NC1CCCCCC1,-,-,-,-,-,-,.
CN1CCN(C(=S)C(=O)Nc2ccc(Br)cc2)CC1,-,94.5,-,-,-,-,76.9
C[C@@H]1CN([C@@H](C)CO)C(=O)c2cc(Br)cnc2O[C@H]1CN(C)C(=O)CN1CCOCC1,-,-,.,.,-,-,.
Cc1ccc(C)c(NC(=O)c2cccc(Oc3ccc([N+](=O)[O-])cc3Cl)c2)c1,-,76.8,-,-,-,-,-
O=C(c1cn(-c2ccccc2)nc1-c1ccc(Br)cc1)N1CCOCC1,-,-,-,-,-,-,.
Cc1nc(NC(=O)C2CC2)sc1C(=O)Nc1ccccc1,-,-,-,-,-,-,.
N#CNc1nc(O)cc(=O)[nH]1,87,98,-,-,-,-,63
CN1CCN(C(=S)Nc2ccc(S(N)(=O)=O)cc2)CC1,-,81.3,-,-,-,-,38.8
COc1ccc(N2CCN(C(c3cccs3)C(C)NC(=O)C(=O)N3CCCC3)CC2)cc1 (stereo not drawn),-,59.6,-,-,-,-,-
O=C1CCCc2c1sc1nc3n(c(=O)c21)CCCCC3,-,45,-,-,-,-,-
O=C(O)CCCCCn1c(SCc2cc(=O)n3cc(Cl)ccc3n2)nc2ccsc2c1=O,-,65,-,-,-,-,-
Cc1ccc(C)c(OCC(=O)Nc2cccc(S(=O)(=O)NC3=NCCCCC3)c2)c1,-,-,-,-,-,-,.
CCOC(=O)N1CCC(N(CCN(C)C)C(=S)Nc2ccccc2OCC)CC1,-,45.4,-,-,-,-,-
Cc1ccccc1/C=N/Nc1nc2ccccc2c(=O)n1O,-,76.2,-,-,-,-,-
Cc1ccc(S(=O)(=O)N2CCCCC2)cc1NC(=O)c1ccc(=O)[nH]c1,54.0,54.4,.,.,-,-,66.2
CCCCN(CC)Cc1ccc(CNC(=S)Nc2c(C)cc(C)cc2C)o1,-,84.8,-,-,-,-,45.2
CS(=O)(=O)N(CC(=O)N1CCCCC1)c1cccc(F)c1,-,-,-,-,-,-,.
